According to article PMC10287037 (European journal of medicinal chemistry, 2023):
Where two headings read alike, the source gives them in different places.

Key:
[1] = tested on: PBL not stimulated with PHA; test: Cytotoxicity in resting human PBLs; format: cell-based; details: 72 h, read-out: IC50 (compound concentration required to inhibit cell growth by 50%)
Procedure, shortened: (§1)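 Healthy-donor human PBLs; non-adherent cells at 5×10^5 cells/mL in growth medium. Proliferating cultures received PHA; resting cultures used the same density without PHA. Graded compound concentrations from 10 mM DMSO stocks. Viability by MTT after 72 h incubation. IC50 is the concentration inhibiting cell growth by 50%.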

[2] = tested on: PBL stimulated with PHA; test: Cytotoxicity in PHA-stimulated human PBLs; format: cell-based; details: 72 h, read-out: IC50 (compound concentration required to inhibit cell growth by 50%)
Procedure, shortened: as §1

[3] = tested on: VL51 cells; test: p-histone H3 staining of mitotic cells by flow cytometry; format: cell-based, human; details: 24 h
Procedure, shortened: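 VL51 lymphoma cells in RPMI-1640 with 20% FBS, penicillin-streptomycin-neomycin and 1% L-glutamine at 37 °C, 5% CO2. Seeded at 2.0×10^5 per well in 6-well plates, then treated 24 h at indicated concentrations. Harvested by centrifugation, fixed in 70% ice-cold ethanol, stained with anti-phospho-histone H3 antibody plus PI, and analysed by flow cytometry as % p-H3-positive (mitotic) cells.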

[4] = tested on: A549, CCRF-CEM and VL51 cells; test: Apoptosis assay; format: cell-based, human; details: 48 h incubation; annexin-V/PI
Procedure, shortened: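 A549, CCRF-CEM and VL51 cultured at 37 °C, 5% CO2; lymphoma line in RPMI-1640 with 20% FBS, pen-strep-neomycin and 1% L-glutamine. Test compound from 10 mM DMSO stock, several concentrations, 48 h. Annexin-V Fluos kit per manufacturer: annexin-V-FITC (FL1) and PI (FL3) by flow cytometry. Apoptotic % = annexin-V+ plus annexin-V/PI double-positive cells; mean ± S.E.M., three independent experiments.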

[5] = tested on: VL51 cells; test: Mitochondrial membrane potential; format: cell-based, human; details: 24 h, 0.5 and 1.0 μM, VL51, JC-1
Procedure, shortened: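 VL51 lymphoma cells were grown in RPMI-1640 with 20% FBS, pen-strep-neomycin and 1% L-glutamine at 37 °C, 5% CO2. Cells were treated 24 h with test compound diluted from a 10 mM DMSO stock. They were then labelled with JC-1 and analysed by flow cytometry in the FL1 and FL2 channels.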

[6] = tested on: tubulin (colchicine site); test: Inhibition of [3H]colchicine binding to tubulin; details: 5 μM inhibitor; 0.5 μM tubulin, 5.0 μM [3H]colchicine
[7] = tested on: tubulin; test: Inhibition of tubulin assembly; format: biochemical; details: compared with 3d / CA-4
[8] = tested on: leukemia cell lines; test: NCI five-dose screening, leukemia subpanel; format: cell-based, human; details: for GI50: Homo sapiens, read-out: GI50 values (range over subpanel)
Procedure, shortened: (§2)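 Run by NCI. Prescreen at 10^-5 M across 60 human lines from nine tumour types: leukemia, NSCLC, colon, CNS, melanoma, ovarian, renal, prostate, breast. GI50 is the concentration inhibiting cell growth by 50%. MG_MID is the arithmetic mean GI50 over tested lines; where 50% inhibition was not reached, the highest tested concentration was used.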

[9] = tested on: colon cancer subpanel; test: NCI five-dose screening, colon cancer subpanel; format: cell-based, human; details: for GI50: Homo sapiens
Procedure, shortened: as §2

[10] = tested on: renal cancer subpanel; test: NCI five-dose screening, renal cancer subpanel; format: cell-based; details: Homo sapiens, TK-10, read-out: GI50 (range over subpanel)
Procedure, shortened: as §2

[11] = tested on: prostate cell lines; test: NCI five-dose screening, prostate subpanel; format: cell-based; details: Homo sapiens, read-out: GI50 values (range over subpanel)
Procedure, shortened: as §2

[12] = tested on: VL51 (marginal zone lymphoma, MZL) cells; test: MTT cell proliferation assay, VL51; format: cell-based; details: Homo sapiens, VL51, 72 h, bound stated
[13] = tested on: non-Hodgkin lymphoma (NHL) cells HBL1, SU-DHL-10, MINO, VL51; test: MTT cell proliferation assay, panel of four NHL cell lines; format: cell-based, human; details: for reduction in the percentage of cellular proliferation: 1 μM, 72 h incubation, towards each cell line

Q: How did the IC50 [1] turn out when `COc1ccc(Cn2cc3c(c2-c2ccccc2)CCCc2cnoc2-3)cc1` [3d, 8-(4-Methoxybenzyl)-7-phenyl-4,5,6,8-tetrahydropyrrolo[3’,4’:3,4]cyclohepta[1,2-d][1,2]oxazole] was run?
A: > 10 µM

Q: And the IC50 [2]?
A: > 10 µM

Q: What about the “increase of mitotic cells (p-histone H3 positive)” value [3] of the same compound?
A: did not observe a significant increase of mitotic cells

Q: What about the induction of apoptosis [4] of the same compound?
A: induced apoptosis to a lesser extent

Q: What about the “depolarization of the mitochondrial membrane” value (“depolarization” below) [5] of the same compound?
A: slight depolarization of the mitochondrial membrane

Q: With `COc1ccc(/C=C\c2cc(OC)c(OC)c(OC)c2)cc1O` [CA-4, combretastatin A-4] as the compound, how does the “Inhibition of colchicine binding % Inhibition ± SD” value [6] read?
A: 98 ± 2%

Q: Which “fold less active on tubulin assembly” value [7] does the source give for `COc1ccc(Cn2cc3c(c2-c2ccc(OC)cc2)CCCc2cnoc2-3)cc1` [3p, 8-(4-Methoxybenzyl)-7-(4-methoxyphenyl)-4,5,6,8-tetrahydropyrrolo[3’,4’:3,4]cyclohepta[1,2-d][1,2]oxazole] here?
A: about 4 fold

Q: How did the GI50 [8] turn out when `COc1ccc(Cn2cc3c(c2-c2cc(OC)c(OC)c(OC)c2)CCCc2cnoc2-3)cc1N` [3z, 2-Methoxy-5-((7-(3,4,5-trimethoxyphenyl)-5,6-dihydropyrrolo[3’,4’:3,4]cyclohepta[1,2-d]isoxazol-8(4H)-yl)methyl)aniline] was run?
A: 0.3 to 0.65 µM

Q: And the GI50 ([9]; HCC 2998, read-out: GI50 (range over subpanel))?
A: 0.38 to 0.56 µM

Q: And the GI50 [10]?
A: 0.36 to 0.84 µM

Q: And the GI50 [11]?
A: 0.43 to 0.84 µM

Q: What about the IC50 [12] of the same compound?
A: < 0.5 µM

Q: And the “reduction in the percentage of cellular proliferation” value [13]?
A: higher than 50%

Q: What about the IC50 ([13]; Homo sapiens, 72 h, read-out: IC50 values (range over all four NHL cell lines)) of the same compound?
A: 0.1 to 0.5 µM

Q: What about the IC50 [1] of the same compound?
A: > 10 µM

Q: And the IC50 [2]?
A: > 10 µM

Q: What about the induction of apoptosis [4] of the same compound?
A: massive apoptosis in a dose-dependent manner

Q: What about the “depolarization” value [5] of the same compound?
A: depolarization was extensive

Q: `COc1ccc(Cn2cc3c(c2-c2cc(OC)c(OC)c(OC)c2)CCCc2cnoc2-3)cc1` [3u, 8-(4-Methoxybenzyl)-7-(3,4,5-trimethoxyphenyl)-4,5,6,8-tetrahydropyrrolo[3’,4’:3,4]cyclohepta[1,2-d][1,2]oxazole] was tested. Which GI50 [8] did it give?
A: 0.35 to 1.56 µM

Q: And the “calculated MG_MID for subpanel” value ([8]; leukemia subpanel)?
A: 0.65 µM

Q: What about the GI50 ([9]; read-out: GI50 values (range over subpanel)) of the same compound?
A: 0.39 to 1.61 µM

Q: And the “calculated MG_MID for subpanel” value ([9]; colon cancer subpanel)?
A: 0.88 µM

Q: What about the IC50 [12] of the same compound?
A: < 0.5 µM

Q: And the “reduction in the percentage of cellular proliferation” value [13]?
A: higher than 50%

Q: What about the IC50 [1] of the same compound?
A: > 10 µM

Q: And the IC50 [2]?
A: > 10 µM

Q: What about the induction of apoptosis [4] of the same compound?
A: massive apoptosis in a dose-dependent manner

Q: What about the “depolarization” value [5] of the same compound?
A: depolarization was extensive
